Each block holds one compound with its values, some of them ahead of it. Calls of active or inactive are those of the source. No cut-off for these calls is given here.
Legend:
[1] = molecular target: T1, Prostaglandin G/H synthase 1 (Mus musculus, UniProt P22437); test: Inhibition of COX1 in mouse RAW264.7 cells by enzyme immunoassay; type: cell-based
T1 sequence (P22437 whole entry): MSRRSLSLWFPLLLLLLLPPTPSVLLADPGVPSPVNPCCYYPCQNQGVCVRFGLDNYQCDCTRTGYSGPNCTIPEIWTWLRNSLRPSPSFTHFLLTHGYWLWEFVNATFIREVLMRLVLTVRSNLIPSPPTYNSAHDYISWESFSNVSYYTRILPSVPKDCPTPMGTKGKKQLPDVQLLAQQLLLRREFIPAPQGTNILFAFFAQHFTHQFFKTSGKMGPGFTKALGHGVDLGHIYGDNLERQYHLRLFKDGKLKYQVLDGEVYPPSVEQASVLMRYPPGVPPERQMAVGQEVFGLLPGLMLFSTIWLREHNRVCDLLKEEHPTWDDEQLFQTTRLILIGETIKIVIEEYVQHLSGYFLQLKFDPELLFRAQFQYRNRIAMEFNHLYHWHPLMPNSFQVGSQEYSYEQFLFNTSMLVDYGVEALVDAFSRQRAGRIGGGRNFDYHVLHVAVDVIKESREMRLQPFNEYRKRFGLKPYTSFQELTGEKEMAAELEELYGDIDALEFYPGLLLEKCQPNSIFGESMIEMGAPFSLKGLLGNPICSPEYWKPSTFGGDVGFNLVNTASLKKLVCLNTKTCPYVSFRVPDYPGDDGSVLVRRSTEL
Method in brief: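 RAW 264.7 cells (5×10^5/well) grown overnight in DMEM with 10% FBS, then washed with PBS. Cells were not LPS-stimulated. Serum-free, phenol red-free DMEM; compound pretreatment 1 h at 37 °C, then 30 µM arachidonic acid for 30 min at 37 °C. PGE2 in the medium measured by EIA.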

[2] = molecular target: T2, Prostaglandin G/H synthase 1 (Homo sapiens, UniProt P23219); test: Inhibition of human recombinant COX1 in human platelets at 10 uM by enzyme immunoassay
T2 sequence (P23219 whole entry): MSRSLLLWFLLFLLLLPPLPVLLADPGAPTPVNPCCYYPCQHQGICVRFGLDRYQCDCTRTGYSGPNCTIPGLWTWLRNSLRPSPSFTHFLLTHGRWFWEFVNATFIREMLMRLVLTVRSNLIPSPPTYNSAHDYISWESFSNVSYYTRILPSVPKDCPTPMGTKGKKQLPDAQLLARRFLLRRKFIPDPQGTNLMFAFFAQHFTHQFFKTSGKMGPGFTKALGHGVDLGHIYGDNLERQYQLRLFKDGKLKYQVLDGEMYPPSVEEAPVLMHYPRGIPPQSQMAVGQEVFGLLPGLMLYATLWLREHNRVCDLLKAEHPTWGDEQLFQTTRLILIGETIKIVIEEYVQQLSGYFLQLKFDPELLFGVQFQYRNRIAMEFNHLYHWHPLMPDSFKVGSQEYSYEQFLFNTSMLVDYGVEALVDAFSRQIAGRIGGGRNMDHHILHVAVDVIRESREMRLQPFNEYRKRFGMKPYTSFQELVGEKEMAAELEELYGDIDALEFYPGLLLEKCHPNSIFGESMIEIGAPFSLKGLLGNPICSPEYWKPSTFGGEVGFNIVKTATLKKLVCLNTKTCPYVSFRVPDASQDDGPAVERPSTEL
Method in brief: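 Washed human platelets (5×10^7 cells/mL) in modified HEPES buffer pH 7.4, preincubated with compound 15 min at 37 °C. Reaction started with 100 µM arachidonic acid, run 15 min at 37 °C, stopped with 1 N HCl. PGE2 quantified by EIA.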

[3] = molecular target: T3, Prostaglandin G/H synthase 2 (Homo sapiens) (UniProt P35354); test: Inhibition of human recombinant COX2 expressed in insect Sf9 cells at 10 uM by enzyme immunoassay
T3 sequence (whole entry): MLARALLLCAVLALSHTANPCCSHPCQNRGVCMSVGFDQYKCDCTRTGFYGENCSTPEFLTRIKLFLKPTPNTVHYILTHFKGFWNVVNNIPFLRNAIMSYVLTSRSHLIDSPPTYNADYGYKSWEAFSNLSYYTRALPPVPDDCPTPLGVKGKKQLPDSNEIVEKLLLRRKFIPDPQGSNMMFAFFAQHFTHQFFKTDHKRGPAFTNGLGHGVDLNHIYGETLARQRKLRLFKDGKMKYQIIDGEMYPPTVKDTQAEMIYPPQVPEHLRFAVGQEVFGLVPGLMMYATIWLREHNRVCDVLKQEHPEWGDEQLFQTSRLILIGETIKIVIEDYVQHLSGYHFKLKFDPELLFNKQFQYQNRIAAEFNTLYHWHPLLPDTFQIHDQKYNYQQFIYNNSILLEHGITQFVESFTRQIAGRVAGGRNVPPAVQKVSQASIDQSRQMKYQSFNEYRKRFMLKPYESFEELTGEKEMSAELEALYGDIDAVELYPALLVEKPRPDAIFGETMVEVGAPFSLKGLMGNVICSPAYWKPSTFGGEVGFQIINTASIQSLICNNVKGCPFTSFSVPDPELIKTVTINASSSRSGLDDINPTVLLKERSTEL

[4] = molecular target: T4, Prostaglandin G/H synthase 2 (Mus musculus, UniProt Q05769); test: Inhibition of COX2 in mouse RAW264.7 cells by enzyme immunoassay
T4 sequence (Q05769 whole entry): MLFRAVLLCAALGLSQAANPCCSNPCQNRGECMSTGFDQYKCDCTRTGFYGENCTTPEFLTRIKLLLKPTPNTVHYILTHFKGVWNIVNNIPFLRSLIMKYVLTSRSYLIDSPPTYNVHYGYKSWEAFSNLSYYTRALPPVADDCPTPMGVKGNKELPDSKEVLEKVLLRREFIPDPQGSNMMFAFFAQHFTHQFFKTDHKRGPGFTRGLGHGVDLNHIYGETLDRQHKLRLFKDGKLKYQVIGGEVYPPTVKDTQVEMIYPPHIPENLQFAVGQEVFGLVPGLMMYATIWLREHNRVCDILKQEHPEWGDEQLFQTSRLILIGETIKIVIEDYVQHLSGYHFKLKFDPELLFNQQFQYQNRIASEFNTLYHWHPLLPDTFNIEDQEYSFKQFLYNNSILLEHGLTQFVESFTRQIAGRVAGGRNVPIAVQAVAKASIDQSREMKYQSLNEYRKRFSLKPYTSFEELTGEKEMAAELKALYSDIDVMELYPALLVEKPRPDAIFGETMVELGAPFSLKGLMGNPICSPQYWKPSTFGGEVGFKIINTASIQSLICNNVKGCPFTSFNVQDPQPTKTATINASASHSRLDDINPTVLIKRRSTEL

[5] = molecular target: Mitogen-activated protein kinase 14 (Homo sapiens) (UniProt Q16539); test: Inhibition of p38alpha MAPK at 10 uM
Chain of Mitogen-activated protein kinase 14 (Homo sapiens) (Q16539 whole entry): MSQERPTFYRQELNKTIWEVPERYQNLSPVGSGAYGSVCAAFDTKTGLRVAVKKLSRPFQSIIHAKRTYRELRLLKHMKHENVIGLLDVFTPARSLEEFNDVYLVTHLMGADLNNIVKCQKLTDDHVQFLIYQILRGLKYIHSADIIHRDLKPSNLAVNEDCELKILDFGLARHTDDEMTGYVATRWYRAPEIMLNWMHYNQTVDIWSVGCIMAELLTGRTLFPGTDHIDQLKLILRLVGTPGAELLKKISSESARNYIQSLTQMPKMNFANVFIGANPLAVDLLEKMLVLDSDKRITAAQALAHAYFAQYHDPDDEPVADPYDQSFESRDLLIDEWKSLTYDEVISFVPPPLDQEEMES

[6] = molecular target: T5, Polyunsaturated fatty acid 5-lipoxygenase (Homo sapiens, UniProt P09917); test: Inhibition of LOX5 in human PMBL by enzyme immunoassay
T5 sequence (P09917 whole entry): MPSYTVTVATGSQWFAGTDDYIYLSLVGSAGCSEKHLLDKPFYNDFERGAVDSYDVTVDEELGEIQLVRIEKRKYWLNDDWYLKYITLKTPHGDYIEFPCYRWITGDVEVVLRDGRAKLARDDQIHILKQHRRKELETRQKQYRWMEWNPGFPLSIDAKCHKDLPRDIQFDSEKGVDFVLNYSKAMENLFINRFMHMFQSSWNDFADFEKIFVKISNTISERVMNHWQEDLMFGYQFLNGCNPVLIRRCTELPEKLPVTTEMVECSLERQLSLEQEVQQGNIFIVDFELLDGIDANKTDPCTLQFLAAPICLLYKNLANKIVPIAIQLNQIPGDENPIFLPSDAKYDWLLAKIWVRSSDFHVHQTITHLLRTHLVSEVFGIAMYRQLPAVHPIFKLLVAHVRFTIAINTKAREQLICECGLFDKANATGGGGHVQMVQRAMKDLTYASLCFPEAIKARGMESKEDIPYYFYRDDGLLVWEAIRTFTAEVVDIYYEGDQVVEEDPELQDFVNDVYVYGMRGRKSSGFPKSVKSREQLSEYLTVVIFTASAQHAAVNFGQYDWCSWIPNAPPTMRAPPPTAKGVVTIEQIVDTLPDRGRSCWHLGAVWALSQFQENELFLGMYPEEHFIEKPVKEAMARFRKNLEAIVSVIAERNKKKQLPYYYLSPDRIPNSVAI
Method in brief: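 Human peripheral blood mononuclear leukocytes (5×10^6 cells/mL) in HBSS pH 7.4, preincubated with compound 15 min at 37 °C. Stimulated with 30 µM A23187 for 15 min at 37 °C, stopped with 1 N HCl, neutralized with NaOH and centrifuged. Supernatant LTB4 measured by EIA.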

THP-1 [7] = test: Antiinflammatory activity in human THP1 cells assessed as inhibition of LPS-induced TNFalpha release by ELISA; type: functional, cell-based
Method in brief: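 Differentiated THP-1 macrophages were used. They were made by 72 h culture in conditioned medium from THP-1 cells treated with 200 ng/mL PMA for 24 h, washed and rested 24 h. Cells were preincubated with compounds at 0.01, 0.1, 1 and 10 µM for 1 h at 37 °C, then stimulated with 100 ng/mL LPS for 24 h. Duplicate determinations, mean ± SD.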

[8] = molecular target: T3, Prostaglandin G/H synthase 2 (Homo sapiens); settings: THP-1, at 10 µM
[9] = molecular target: T2, Prostaglandin G/H synthase 1; test: Inhibition of human recombinant COX1 in human platelets by enzyme immunoassay
Method in brief: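 Source was washed human platelets (5×10^7 cells/mL) in modified HEPES buffer, pH 7.4. Compounds were preincubated 15 min at 37 °C, then 100 µM arachidonic acid was added for 15 min at 37 °C. The reaction was stopped with 1 N HCl. COX-1 activity was read as PGE2 by EIA.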

[10] = molecular target: T6, Prostaglandin G/H synthase 2 (Homo sapiens, UniProt P35354); test: Inhibition of human recombinant COX2 expressed in insect Sf9 cells by enzyme immunoassay
T6 sequence (P35354 whole entry): T3 sequence (whole entry)

THP-1 [11] = test: Antiinflammatory activity in human THP1 cells assessed as inhibition of LPS-induced TNFalpha release at 10 uM by ELISA; type: functional
Method in brief: (§1)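 THP-1 monocytes differentiated to macrophages over 72 h with conditioned medium from cells given 200 ng/mL PMA for 24 h, washed, and rested 24 h. Cells pretreated with compound (0.01–10 uM) for 1 h at 37 °C, then stimulated with 100 ng/mL LPS for 24 h. TNF-α release measured, mean ± SD of duplicates.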

THP-1 [12] = test: Antiinflammatory activity in human THP1 cells assessed as inhibition of LPS-induced TNFalpha release at 1 uM by ELISA; type: functional; method in brief: as §1

SMILES: CS(=O)(=O)Nc1ccc([N+](=O)[O-])cc1OC1CCCCC1 [NS-398]
IC50 [1]: 63.7 µM

SMILES: COc1ccc2c(c1)c(CC(=O)NCCc1ccccc1)c(C)n2C(=O)c1ccc(Cl)cc1
IC50 [1]: 56.7 µM

SMILES: C[C@@H]1C[C@H]2[C@@H]3CCC4=CC(=O)C=C[C@]4(C)[C@@]3(F)[C@@H](O)C[C@]2(C)[C@@]1(O)C(=O)CO [DEXAMETHASONE]
inhibition at 1 µM (THP-1 [12]): 89%

SMILES: Cc1ccc(-c2cc(C(F)(F)F)nn2-c2ccc(S(N)(=O)=O)cc2)cc1
Activity (THP-1 [11]): inactive

The next lines start with results.

inhibition [2]: 17%
inhibition [3]: 27%
SMILES: NS(=O)(=O)c1ccc2c(c1)S(c1ccc(Br)cc1)=NS2(=O)=O (stereo unspecified)

IC50 [4]: 4.4 µM
inhibition [5]: inactive
IC50 [6]: 1.22 µM
IC50 (THP-1 [7]): 0.44 µM
inhibition [8]: 77%
IC50 [1]: 2.1 µM
IC50 [9]: 6.7 µM
IC50 [10]: 1.7 µM
SMILES: O=[N+]([O-])c1ccc2c(c1)S(=O)(=O)N=S2c1ccc(Br)cc1 (stereo unspecified)
inhibition at 10 µM (THP-1 [11]): 92%

IC50 [4]: 18.1 µM
IC50 [6]: 0.47 µM
inhibition [2]: 39%
inhibition [3]: 23%
IC50 [1]: 1.5 µM
SMILES: O=[N+]([O-])c1ccc2c(c1)S(c1ccc(Br)cc1)=NS2(=O)=O (stereo unspecified)
Activity (THP-1 [11]): inactive

— ChEMBL document CHEMBL1159122 (Bioorg Med Chem, 2010)
